# Compounds with a hit are over-represented: about 3.7% of the library has one in this group of screens.
# Dynein transport: inhibitors of GR-EGFP nuclear translocation, primary screen, dynein cargo transport inhibitor project, imaging, high-content, 3617.4 mouse cells; z-score, hits read low; 0.47% of 220,000 active; test concentration mostly 20 µM; stimulated with dexamethasone, 1 µM; hits give low values; AID 1381, 2008;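 active means plate z-score of nuclear minus cytoplasmic receptor signal below a set negative limit, without overly bright fluorescence or cell loss, cut at about -3.5 in these data, passing the limit was not always enough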;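 further: z-score of nuclear minus cytoplasmic ring GR-EGFP intensity difference per well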
#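 Buffer or medium: tet-free, stripped-serum medium; reagent: dexamethasone at 1.0 µM final, 30 min; incubation: 48 h induction, 1 h compound, 30 min dex at 37 °C; measured by: formaldehyde fixation, Hoechst nuclear stain, 10x automated fluorescence imaging; read-out: nuclear-to-cytoplasmic GR-EGFP distribution per well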
# Mdm2-MdmX inh: inhibitors of human Mdm2-MdmX association, primary screen, cell-based, luminescence, split luciferase, SaOS-2, uHTS. Protein Mdm4 (Homo sapiens) + E3 ubiquitin-protein ligase Mdm2 (Homo sapiens), …. SaOS-2 split-luciferase Mdm2/MdmX complementation. inhibition, % at 8 µM. 3% of 330,000 active. AID 485346, 2010;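 active means inhibition of at least 50% at 8 µM in the primary screen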
# MDM2 E3 inh: MDM2-luciferase reporter signal enhancers, primary screen, MDM2 E3 ligase inhibitor project, cell-based, luminescence, 1536-well. E3 ubiquitin-protein ligase Mdm2 (Homo sapiens), Q00987. cell-based MDM2 ubiquitination luciferase reporter, 2 h; 0 = plate control, 100 = twice control, blank-subtracted. signal enhancement, % at 5 µM. 0.11% of 210,000 active. AID 1230, 2008;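 active means signal enhancement of 30% or more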;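 further: luminescence tracks abundance of the self-degrading MDM2-luciferase fusion protein; higher signal means inhibition of MDM2 E3 ligase activity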
#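 Material: stable MDM2–luciferase fusion reporter cells / Quantity: 2000 cells/well / Dosing: single 5 µM compound dose, 0.2% final DMSO / Buffer or medium: DMEM / Schedule: 4 h cell settling then 2 h compound exposure, 37 °C / Detection: luminescence with SteadyLite reagent, 15 min at room temperature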
# UPR CHOP act: activators of apoptotic CHOP UPR arm, primary screen, cell-based, CHO-CHOP luciferase reporter, luminescence, uHTS; UPR activation; percent of tunicamycin response over DMSO baseline; activation, % at 10 µM; 0.34% of 330,000 active; AID 449763, 2010;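 active means at 10 µM dose, activation of 40% or more, normalized to positive control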;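 further: 100% = tunicamycin at 10 µg/mL and 0% = DMSO alone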
#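 Dosing – one dose, 10 µM in 0.5% DMSO · System – CHO-CHOP cells, stable luciferase reporter of PERK-eIF2a-CHOP signalling · Input – 500 cells/well · Control set – tunicamycin 10 µg/mL final as positive, DMSO-only wells as negative · Timing – 6 h compound treatment, 37 °C · Measure – % activation vs tunicamycin · Technique – luminescence read with Steady-Glo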
# B2AR ag: beta2AR agonists driving receptor internalization, primary screen, cell-based, FAP fluorogen, flow cytometry; 0.43% of 340,000 active; Beta-2 adrenergic receptor (Homo sapiens), P07550; response, % (test concentration not listed); Am2.2-beta2AR cells;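 active means response above a set limit, near 3 SD of response in nonfluorescent compounds, cut at about 42% in these data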
# Target sequence (P07550 whole entry, looked up): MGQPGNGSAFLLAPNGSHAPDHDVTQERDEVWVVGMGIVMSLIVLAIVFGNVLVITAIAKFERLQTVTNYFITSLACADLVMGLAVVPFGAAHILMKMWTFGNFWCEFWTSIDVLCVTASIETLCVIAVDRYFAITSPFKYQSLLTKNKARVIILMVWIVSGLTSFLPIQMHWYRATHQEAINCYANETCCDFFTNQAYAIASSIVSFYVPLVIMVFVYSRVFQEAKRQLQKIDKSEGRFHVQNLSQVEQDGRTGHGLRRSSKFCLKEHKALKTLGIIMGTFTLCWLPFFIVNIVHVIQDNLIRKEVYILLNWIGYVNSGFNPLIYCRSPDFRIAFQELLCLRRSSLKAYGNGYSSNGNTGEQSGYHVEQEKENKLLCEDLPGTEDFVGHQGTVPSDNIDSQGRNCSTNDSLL
# UPR XBP1 act: activators of adaptive XBP1 UPR arm, primary screen, cell-based, CHO-XBP1 luciferase reporter, luminescence, uHTS; 0.33% of 330,000 active; IRE1-XBP1 UPR activation; percent of tunicamycin response, DMSO as zero; activation, % at 20 µM;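 active means versus positive control, 20 µM dose yields 30% or more activation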;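 further: 100% = tunicamycin at 10 µg/mL and 0% = DMSO only wells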
#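 Test system: CHO-XBP1 luciferase reporter cells | Buffer or medium: Serum-containing F12 medium, 10% FBS | Schedule: 6 h compound exposure at 37 °C, 5% CO2 | Detection: Steady-Glo luciferase glow luminescence, 10 min after reagent addition | Read-out basis: Activation, % of tunicamycin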
# * = called active by the depositor; . = no result given.
SMILES,Dynein transport,Mdm2-MdmX inh,MDM2 E3 inh,UPR CHOP act,B2AR ag,UPR XBP1 act
O=C(CSc1nnc(-c2cccnc2)n1C1CCCCC1)NC1CCCCC1,0.38,-1,36*,-1,3,-1
Clc1ccc2c(N/N=C/c3cccc(Br)c3)ccnc2c1,-0.9,.,-7,.,46*,.
Clc1ccc(-c2cccs2)nn1,0.082,-15,-6,-1,-10,-5
Cc1ccsc1C1Nc2ccc3ncccc3c2C2=C1C(=O)CCC2 (stereo unspecified),0.00023,21,34*,0,-14,3
CC(C)Cc1ccc(C(C)NC(=O)c2ccc(=O)[nH]c2)cc1 (stereo unspecified),-0.58,-7,-9,-2,-6,-2
CC(=O)Nc1cc(OC(C)=O)c2nonc2c1OC(C)=O,-5.1*,48,.,-4,20,-7
C1CCC(c2nn3c(-c4n[nH]c5c4CCC5)nnc3s2)CC1,-0.56,29,-3,1,-13,3
CCS(=O)(=O)N1Cc2ccccc2CC1C(=O)N(C)Cc1ccc(OC)c(F)c1 (stereo unspecified),.,-19,.,0,-2,4
CC1=NN(c2ccc(C)cc2)C(=O)/C1=C\C=C\c1ccccc1,-1.7,42,52*,0,9,-1
N=C(N)c1ccc(/C=C/c2ccc(C(=N)N)cc2O)cc1,-0.74,2,2,-1,-3,-5
O=C1c2sc3nc4ccccc4n3c2C(=O)N1c1ccccc1Cl,-2.9,-8,-2,4,46*,-1
O=C(c1cn(-c2ccccc2)nc1-c1cccs1)N1CCOCC1,-0.53,23,33*,-1,-1,0
COc1ccccc1NC(=O)NC1(C(=O)N2CCC(C)CC2)CCCCC1,.,6,.,0,3,-6
Cc1cc(C)c(NC(=O)c2ccc3c(c2)CCN3S(C)(=O)=O)c(C)c1,.,26,.,1,-5,-4
CC(C)(C)c1ccc(/C=N/N2C(=O)CSC2=S)cc1,.,20,.,-1,65*,-7
CCn1nc(C)c(CN2CCC(n3nccc3NC(=O)c3ccc4c(c3)OCO4)CC2)c1C,.,-8,.,0,2,-3
Cc1cn(-c2cc(NC(=O)c3ccc(C)c(NC(=O)c4cccc(-c5cn[nH]c(=O)c5)c4)c3)cc(C(F)(F)F)c2)cn1,.,36,.,0,78*,-1
CC(=O)c1cccc(NC(=O)C(C)OC(=O)CCc2nc3ccccc3c(=O)[nH]2)c1 (stereo unspecified),.,-12,.,-1,-2,3
CCCNC(=O)Cn1nc(C)n2c(cc3cc(F)ccc32)c1=O,.,-26,.,1,-13,1
O=C(c1ccc(-c2nnc(Nc3cccc(Cl)c3)c3ccccc23)cc1)N1C[C@H]2C[C@H](C1)c1cccc(=O)n1C2,2.2,32,-2,0,74*,0
CC(=O)Nc1ccc(C=NN=C2c3ccccc3-c3ccccc32)cc1,.,.,.,.,92*,.
CCC1Sc2ccc(S(=O)(=O)CCC(=O)Nc3cccc(Br)c3)cc2NC1=O (stereo unspecified),.,-12,.,-1,0,-5
COC(=O)/C=C/S(=O)(=O)c1ccc(NC(C)=O)cc1,-3.9*,16,12,-10,21,-8
O=c1c(Br)c(Br)cnn1-c1ccccc1,-5.8*,.,-5,.,39,.
Cc1cc(C)c(C)c(OC(=O)c2sc(Cl)nc2C)c1,-0.49,18,-19,5,92*,-1
SMILES,Dynein transport,Mdm2-MdmX inh,MDM2 E3 inh,UPR CHOP act,B2AR ag,UPR XBP1 act
C[C@H](CO)N1C[C@H](C)[C@@H](CN(C)S(=O)(=O)c2ccccc2)Oc2ccc(NC(=O)CCN3CCOCC3)cc2C1=O,.,14,.,1,-6,0
CCn1ccc(C(=O)Nc2ccccc2SC)n1,0.049,-26,-3,6,3,3
CCOC(=O)N/N=C/c1cn(CCCOc2ccc(C)cc2)c2ccccc12,-0.022,24,-4,2,71*,0
CNc1nc(N)c([N+](=O)[O-])c(NC2CCCCC2)n1,.,2,.,-2,-1,9
C[C@@H](NC(=O)c1[nH]cnc1C(=O)Nc1ccccc1)c1ccccc1,.,38,.,2,16,-1
CCN(CC)c1ccc2cc(-c3nnc(-c4ccc(Br)cc4)o3)c(=O)oc2c1,-5.7*,.,.,.,.,.
CC(C)(C)c1ccc(-c2cc(C(=O)NNC(=O)Nc3ccccc3)c3ccccc3n2)cc1,0.16,-51,-18,4,43*,1
Cc1ccc(-n2c(C)cc(C=C3C(=O)CC(C)(C)CC3=O)c2C)cc1,0.61,1,57*,0,-1,1
Cc1ccc(C=C2C(Cl)=C(Cl)C(Cl)=C2Cl)cc1,-6.2*,20,49*,-4,.,-4
CCCCN(CCCC)S(=O)(=O)c1ccc(NC(=O)Cc2cccs2)cc1,-0.12,24,-41,-4,51*,-3
Cn1c(CNC(=O)CNC(=O)Cc2ccccc2)cc(=O)n(C)c1=O,.,24,.,3,2,-6
COc1ccc(/C=N/NC(=O)c2[nH]c3ccc(Br)cc3c2-c2ccccc2)c(C(=O)O)c1OC,-1.1,-10,-3,1,-1,2
Cc1ccc2c(c1)/C(=N/OS(=O)(=O)c1ccccc1)CCS2,-0.18,14,.,2,2,0
CSc1nncc(/C(C)=N\Nc2ccccc2C)n1,-0.62,-13,-2,6,48*,5
NC(=O)c1c(NC(=O)C2CCCO2)sc2c1CCCC2 (stereo unspecified),0.65,7,34*,3,-11,2
